The text below walks through data of PMC3929337 (Biochemistry, 2014).

For assay [1], the system named is Aβ peptide variants in PS1 mutant-expressing cell lines. Conditions: cited from earlier work.
In assay [2] the test system is Notch 1 receptor (NΔE) proteolysis, NICD. Kind of assay: Cell-based Notch proteolytic processing assay. Further details: species or system human. Conditions: H4-APP751/NΔE cells, 24 h; lowest concentration tested. The essentials:
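H4 human neuroglioma cells stably overexpressing human APP751 were transfected with Myc-tagged NΔE Notch and treated for a further 24 h with serially diluted test compound, DMSO vehicle, or a dipeptidic γ-secretase inhibitor as positive control. Concentrations ranged up to 30 μM. Cells were harvested 48 h post-transfection. Lysates were Western blotted with anti-Myc for NΔE/NICD, an APP C-terminal antibody for holo-APP, C99 and C83, and anti-β-actin as loading control.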

As for `COc1cc(/C=C2\CCCN([C@@H](C)c3ccc(F)cc3)C2=O)ccc1-n1cnc(C)c1` [Eisai], in assay [1], the “effects on Aβ38 and Aβ42 in PS1 mutant cell lines” value is recorded as “behaved like the “TorreyPines” compound”.
For `C[C@H](NC(=O)Cc1cc(F)cc(F)c1)C(=O)NC(C(=O)OC(C)(C)C)c1ccccc1` (stereo partly drawn) [DAPT, N-[N-(3,5-difluorophenacetyl)-L-alanyl]-S-phenylglycine tert-butyl ester], the “concentration at which inhibition of NICD occurred” value in assay [2] is recorded as at most 300 nM.
With `CC(C)CC[C@H](c1ccc(Cl)cc1)N1CC[C@@H](CC(=O)O)C[C@H]1c1ccc(C(F)(F)F)cc1` [GSM-1], the “effect on Aβ peptide variants, G384A PS1 mutant” value in assay [1] (G384A PS1 mutant) is “effectively lowered Aβ42, Aβ40, and Aβ37”. Further, in assay [1] (PS1 mutants L166P and N135S), the “effect on Aβ38 levels, PS1 mutants L166P and N135S” value is recorded as “increases in Aβ38 levels”; the “inhibition of Aβ42, PS1 mutants L166P and N135S” value is on record as “resistant”.
